Data from ChEMBL document CHEMBL4152262, “Design, synthesis and evaluation of novel multi-target-directed ligands for treatment of Alzheimer's disease based on coumarin and lipoic acid scaffolds” (Eur J Med Chem, 2018).
pIC50: −log10 of the molar value.

Key:
PC-12 [1] = test: Neuroprotection against H2O2-induced cell death in rat PC12 cells assessed as cell viability at 0.1 uM preincubated for 3 hrs followed by H2O2 stimulation measured after 2 hrs by MTT assay (reference value: 25.2 to 41.8%); assay type: functional; settings: read-out: Activity
PC-12 [2] = test: Neuroprotection against H2O2-induced cell death in rat PC12 cells assessed as cell viability at 1 uM preincubated for 3 hrs followed by H2O2 stimulation measured after 2 hrs by MTT assay (reference value: 25.2 to 41.8%); assay type: functional; settings: read-out: Activity
PC-12 [3] = test: Neuroprotection against H2O2-induced cell death in rat PC12 cells assessed as cell viability at 5 uM preincubated for 3 hrs followed by H2O2 stimulation measured after 2 hrs by MTT assay (reference value: 25.2 to 41.8%); assay type: functional; settings: read-out: Activity
PC-12 [4] = test: Neuroprotection against H2O2-induced cell death in rat PC12 cells assessed as cell viability at 10 uM preincubated for 3 hrs followed by H2O2 stimulation measured after 2 hrs by MTT assay (reference value: 25.2 to 41.8%); assay type: functional; settings: read-out: Activity
PC-12 [5] = test: Neuroprotection against H2O2-induced cell death in rat PC12 cells assessed as cell viability at 20 uM preincubated for 3 hrs followed by H2O2 stimulation measured after 2 hrs by MTT assay (reference value: 25.2 to 41.8%); assay type: functional; settings: read-out: Activity
PC-12 [6] = test: Neuroprotection against H2O2-induced cell death in rat PC12 cells assessed as cell viability at 50 uM preincubated for 3 hrs followed by H2O2 stimulation measured after 2 hrs by MTT assay (reference value: 25.2 to 41.8%); assay type: functional; settings: read-out: Activity
PC-12 [7] = test: Neuroprotection against H2O2-induced cell death in rat PC12 cells assessed as increase in cell viability preincubated for 3 hrs followed by H2O2 stimulation measured after 2 hrs by MTT assay; assay type: functional, cell-based
Acetylcholinesterase = Acetylcholinesterase (Electrophorus electricus, UniProt O42275); test: Inhibition of electric eel AChE using acetylthiocholine iodide as substrate pretreated for 5 mins followed by substrate addition by Ellman's method
Cholinesterase = Cholinesterase (Equus caballus, UniProt P81908); test: Inhibition of equine serum BuChE using butyrylthiocholine iodide as substrate pretreated for 5 mins followed by substrate addition by Ellman's method
In short: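 Ellman assay with horse serum BuChE (5 IU/mL) in 0.1 M phosphate buffer pH 8.0 with DTNB. Compound was preincubated with enzyme 5 min, then butyrylthiocholine iodide was added. Absorbance read at 412 nm. IC50 from a log concentration vs % inhibition curve; triplicate runs.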

[8] = Inhibition of soybean 15-LOX assessed as reduction in conversion of linoleic acid to 13-hydroperoxylinoleic acid by spectrophotometric method; set-up: species or system Glycine max
In short: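 Soybean lipoxygenase type 1-B (final 167 U/mL) with compound (DMSO stock diluted in 0.1 M phosphate buffer pH 8) and linoleic acid (134 mM in ethanol) at room temperature. Formation of 13-hydroperoxylinoleic acid followed spectrophotometrically at 234 nm.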

Acetylcholinesterase, sequence (O42275 whole entry): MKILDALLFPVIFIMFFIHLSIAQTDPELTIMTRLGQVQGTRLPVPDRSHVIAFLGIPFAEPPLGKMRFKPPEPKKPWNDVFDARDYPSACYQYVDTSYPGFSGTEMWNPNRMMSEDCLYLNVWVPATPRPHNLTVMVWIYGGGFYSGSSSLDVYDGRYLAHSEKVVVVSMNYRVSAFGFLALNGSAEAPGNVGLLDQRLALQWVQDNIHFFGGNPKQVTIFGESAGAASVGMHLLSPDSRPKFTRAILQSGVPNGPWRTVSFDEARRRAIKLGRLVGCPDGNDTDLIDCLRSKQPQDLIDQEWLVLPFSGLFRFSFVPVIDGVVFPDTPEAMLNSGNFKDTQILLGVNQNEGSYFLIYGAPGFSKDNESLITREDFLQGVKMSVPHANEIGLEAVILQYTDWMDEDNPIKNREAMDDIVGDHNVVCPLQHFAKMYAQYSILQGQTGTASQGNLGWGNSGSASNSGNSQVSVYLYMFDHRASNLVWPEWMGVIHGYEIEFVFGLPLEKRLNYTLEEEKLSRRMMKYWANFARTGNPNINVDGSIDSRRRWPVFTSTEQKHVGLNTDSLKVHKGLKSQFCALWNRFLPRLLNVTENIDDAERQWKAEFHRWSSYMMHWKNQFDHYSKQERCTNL
Cholinesterase, sequence (P81908 whole entry): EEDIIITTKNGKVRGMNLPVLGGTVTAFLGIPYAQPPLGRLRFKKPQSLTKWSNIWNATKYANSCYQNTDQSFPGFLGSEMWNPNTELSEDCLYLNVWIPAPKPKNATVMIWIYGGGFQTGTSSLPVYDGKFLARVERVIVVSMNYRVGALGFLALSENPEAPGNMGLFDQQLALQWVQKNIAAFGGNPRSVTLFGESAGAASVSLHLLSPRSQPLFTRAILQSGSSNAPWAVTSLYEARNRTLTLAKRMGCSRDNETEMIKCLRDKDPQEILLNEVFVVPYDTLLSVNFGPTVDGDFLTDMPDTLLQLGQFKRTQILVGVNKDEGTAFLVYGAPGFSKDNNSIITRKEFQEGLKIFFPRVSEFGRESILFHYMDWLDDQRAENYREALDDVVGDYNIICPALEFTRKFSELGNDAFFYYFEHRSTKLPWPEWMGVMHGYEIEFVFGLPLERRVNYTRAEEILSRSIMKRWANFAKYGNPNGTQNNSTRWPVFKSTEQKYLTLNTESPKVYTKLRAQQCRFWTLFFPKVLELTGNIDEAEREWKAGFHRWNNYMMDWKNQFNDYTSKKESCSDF

SMILES	viability at 0.1 µM (PC-12 [1]) [%]	viability at 1 µM (PC-12 [2]) [%]	viability at 5 µM (PC-12 [3]) [%]	viability at 10 µM (PC-12 [4]) [%]	viability at 20 µM (PC-12 [5]) [%]	viability at 50 µM (PC-12 [6]) [%]	Activity (PC-12 [7])	pIC50 (Acetylcholinesterase)	pIC50 (Cholinesterase)	pIC50 [8]
O=C(CCCCC1CCSS1)NCc1cn(CCCCCOc2ccc3cc(-c4ccc(Br)cc4)c(=O)oc3c2)nn1 (configuration not stated)	41.8	43.7	45.7	48.4	52.3	53.6	Dose-dependent effect	< 4.00	< 4.00	< 4.00
CC(=O)c1cc2ccc(OCCCn3cc(CNC(=O)CCCCC4CCSS4)nn3)cc2oc1=O (configuration not stated)	34.6	35.5	37.5	38	39.8	40.7	Dose-dependent effect	4.26	< 4.00	< 4.00
COc1ccc(-c2cc3ccc(OCCCn4cc(CNC(=O)CCCCC5CCSS5)nn4)cc3oc2=O)cc1 (configuration not stated)	42	47.4	52.8	57.6	62	65.7	Dose-dependent effect	4.40	< 4.00	< 4.00
CCOC(=O)c1cc2ccc(OCCCn3cc(CNC(=O)CCCCC4CCSS4)nn3)cc2oc1=O (configuration not stated)	28	28.3	32.4	36.1	42.1	49.2	Dose-dependent effect	4.26	< 4.00	< 4.00
O=C(CCCCC1CCSS1)NCc1cn(CCCCOc2ccc3cc(-c4ccc(Cl)cc4)c(=O)oc3c2)nn1 (configuration not stated)	38.8	46.2	52	61.8	68.4	74.9	Dose-dependent effect	< 4.00	4.28	< 4.00
O=C(CCCCC1CCSS1)NCc1cn(CCCOc2ccc3cc(-c4ccccc4)c(=O)oc3c2)nn1 (configuration not stated)	33.9	31.9	29.8	29.1	27.2	23.1	–	< 4.00	< 4.00	< 4.00
COc1ccc(-c2cc3ccc(OCCCCn4cc(CNC(=O)CCCCC5CCSS5)nn4)cc3oc2=O)cc1 (configuration not stated)	32.1	36.8	44.9	48.6	52.3	55.3	Dose-dependent effect	< 4.00	< 4.00	< 4.00
O=C(CCCCC1CCSS1)NCc1cn(CCCCOc2ccc3cc(-c4ccccc4)c(=O)oc3c2)nn1 (configuration not stated)	38.6	34.8	32.8	30.5	26	20.5	–	< 4.00	< 4.00	< 4.00
O=C(CCCCC1CCSS1)NCc1cn(CCCOc2ccc3cc(-c4ccc(Br)cc4)c(=O)oc3c2)nn1 (configuration not stated)	39.5	42.8	57.3	63.3	69.1	74.7	Dose-dependent effect	4.33	< 4.00	< 4.00
CCOC(=O)c1cc2ccc(OCCCCCn3cc(CNC(=O)CCCCC4CCSS4)nn3)cc2oc1=O (configuration not stated)	34.4	35.1	36.4	38.3	39.5	40.7	Dose-dependent effect	4.22	< 4.00	< 4.00
O=C(CCCCC1CCSS1)NCc1cn(CCCCCOc2ccc3cc(-c4ccc(Cl)c(Cl)c4)c(=O)oc3c2)nn1 (configuration not stated)	39.7	50.6	54.8	59.4	65.5	66.2	Dose-dependent effect	< 4.00	5.11	< 4.00
COc1ccc(-c2cc3ccc(OCCCCCn4cc(CNC(=O)CCCCC5CCSS5)nn4)cc3oc2=O)cc1 (configuration not stated)	34.5	37.1	41	45.5	49	52.8	Dose-dependent effect	< 4.00	< 4.00	< 4.00
COc1ccc(-c2cc3ccc(OCCCCCn4cc(CNC(=O)CCCCC5CCSS5)nn4)cc3oc2=O)cc1OC (configuration not stated)	38.5	42.2	46.9	50.5	51.9	55	Dose-dependent effect	< 4.00	< 4.00	< 4.00
O=C(CCCCC1CCSS1)NCc1cn(CCCCCOc2ccc3cc(-c4ccccc4)c(=O)oc3c2)nn1 (configuration not stated)	35.5	30.7	28	26.3	20.7	17.7	–	< 4.00	< 4.00	< 4.00
O=C(CCCCC1CCSS1)NCc1cn(CCCOc2ccc3cc(-c4ccc(Cl)cc4)c(=O)oc3c2)nn1 (configuration not stated)	40.9	49.3	60.6	67.8	75.6	79.4	Dose-dependent effect	< 4.00	< 4.00	< 4.00
CC(=O)c1cc2ccc(OCCCCCn3cc(CNC(=O)CCCCC4CCSS4)nn3)cc2oc1=O (configuration not stated)	28.9	27.4	22.2	20.8	20.7	18.2	–	< 4.00	< 4.00	< 4.00
O=c1c(O)c(-c2ccc(O)c(O)c2)oc2cc(O)cc(O)c12 [QUERCETIN]	36.2	40.7	47.3	53.7	56.9	58.8	–	–	–	–
